Experimental data taken from ChEMBL document CHEMBL2176900, “Design and synthesis of a novel series of bicyclic heterocycles as potent γ-secretase modulators” (J Med Chem, 2012).
Values after ≈ are worked out from the molar mass of the structure shown. Active and inactive are the calls of the source. The rule behind the calls is not given here.

Tests used:
[1] = test system: Rattus norvegicus; assay: Antialzheimer activity in Sprague-Dawley rat assessed as amyloid beta 37 level in CSF at 10 mg/kg, po at 2 hrs by ELISA relative to control; format: functional
Outline: (§1)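 Male Sprague-Dawley rats (180-220 g), fasted overnight, were given 10 mg/kg by gastric intubation as a 5 mg/mL suspension in 0.5% methocellulose. At 2, 4, 7 and 25 h, 50 μL CSF was taken from the cisterna magna under isoflurane, then brain was collected. Aβ37/38/40/42 were measured by MesoScale Discovery sandwich immunoassays. Results are mean % change versus T = 0 h, n = 5.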

[2] = Plasma concentration in beagle dog at 20 mg/kg, po at 24 hrs; format: ADME, organism-based, Canis lupus familiaris; design: dose 20 mg/kg, route oral
[3] = Oral bioavailability in Sprague-Dawley rat at 10 mg/kg; format: ADME, organism-based; conditions: in vivo
[4] = Plasma concentration in CD1 mouse at 30 mg/kg, po at 24 hrs by LC-MS/MS analysis; format: ADME, organism-based; design: dose 30 mg/kg, route oral
Outline: (§2)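 Mice received a single 10 or 30 mg/kg oral dose. Plasma was sampled at several time points up to 48 h, with EDTA plasma obtained by centrifugation at 1900g, 10 min, 4 °C. Compound was quantified by LC-MS/MS, n = 4.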

[5] = test system: Brain; assay: Drug uptake in CD1 mouse brain at 10 mg/kg, po at 24 hrs by LC-MS/MS analysis; format: ADME, organism-based; design: dose 10 mg/kg, route oral; conditions: in vivo, BLD = below limit of detection
Outline: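 Overnight-fasted male CD1 mice received one oral dose (10 or 30 mg/kg) in 20% Captisol. After sacrifice, the left brain hemisphere was stored at −18 °C. Compound level was quantified by a qualified LC-MS/MS method, alongside EDTA plasma spun at 1900g, 4 °C. n = 4 per time point.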

[6] = Plasma concentration in CD1 mouse at 10 mg/kg, po at 24 hrs by LC-MS/MS analysis; format: ADME, organism-based; design: dose 10 mg/kg, route oral; outline: as §2
[7] = test system: Mus musculus; assay: Antialzheimer activity in CD1 mouse assessed as amyloid beta 42 level in brain at 30 mg/kg, po at 8 hrs by ELISA relative to control; format: functional
Outline: (§3)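 Male CD1 SPF mice, fasted overnight, got a single oral dose of 10 or 30 mg/kg. At each time point the right brain hemisphere was homogenized in 0.4% DEA/50 mM NaCl with protease inhibitors and spun at 221300g for 50 min. The supernatant was neutralized with Tris-HCl pH 6.8. Aβ38 or Aβ42 was read by sandwich ELISA with a fluorogenic peroxidase substrate (ex 320/em 420 nm). Results are mean % change versus T = 0 h, n = 4.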

[8] = test system: Mus musculus; assay: Antialzheimer activity in CD1 mouse assessed as amyloid beta 38 level in brain at 30 mg/kg, po at 24 hrs by ELISA relative to control; format: functional; outline: as §3
[9] = Thermodynamic solubility in fasted state simulated intestinal fluid; format: physicochemical; conditions: read-out: Therm_solubility
Outline: (§4)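 Thermodynamic solubility was measured in pH 4.0 and pH 7.4 buffers, 0.01 N HCl, and fasted-state and fed-state simulated intestinal fluids (FaSSIF, FeSSIF). Results are in […].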

[10] = Thermodynamic solubility in buffer at pH 7.4; format: physicochemical; conditions: read-out: Therm_solubility; outline: as §4
[11] = Fraction unbound in dog plasma; format: ADME, cell-free, Canis lupus familiaris
[12] = Fraction unbound in mouse plasma; format: ADME, cell-free
[13] = target: T1, Cytochrome P450 1A2 (Homo sapiens, UniProt P05177); assay: Inhibition of CYP1A2 in human liver microsomes using phenacetin as substrate; format: ADME, Microsome
T1 sequence (P05177 whole entry): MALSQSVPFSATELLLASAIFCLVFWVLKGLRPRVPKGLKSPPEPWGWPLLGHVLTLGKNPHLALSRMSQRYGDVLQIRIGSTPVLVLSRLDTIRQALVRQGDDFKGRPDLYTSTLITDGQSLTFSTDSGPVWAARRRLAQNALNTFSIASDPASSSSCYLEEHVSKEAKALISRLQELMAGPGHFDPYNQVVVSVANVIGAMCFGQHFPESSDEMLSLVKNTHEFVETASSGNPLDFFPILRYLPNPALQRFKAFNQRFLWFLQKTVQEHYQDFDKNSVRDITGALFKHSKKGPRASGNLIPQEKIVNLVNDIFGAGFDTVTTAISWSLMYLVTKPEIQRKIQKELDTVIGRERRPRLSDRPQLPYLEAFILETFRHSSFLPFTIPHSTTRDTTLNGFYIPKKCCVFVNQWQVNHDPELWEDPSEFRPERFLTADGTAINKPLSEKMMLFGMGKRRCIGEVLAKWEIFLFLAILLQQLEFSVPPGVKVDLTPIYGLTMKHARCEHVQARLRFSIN

[14] = target: Cytochrome P450 2C9 (Homo sapiens, UniProt P11712); assay: Inhibition of CYP2C9 in human liver microsomes using tolbutamide as substrate; format: ADME, Microsome
Chain of Cytochrome P450 2C9 (P11712 whole entry): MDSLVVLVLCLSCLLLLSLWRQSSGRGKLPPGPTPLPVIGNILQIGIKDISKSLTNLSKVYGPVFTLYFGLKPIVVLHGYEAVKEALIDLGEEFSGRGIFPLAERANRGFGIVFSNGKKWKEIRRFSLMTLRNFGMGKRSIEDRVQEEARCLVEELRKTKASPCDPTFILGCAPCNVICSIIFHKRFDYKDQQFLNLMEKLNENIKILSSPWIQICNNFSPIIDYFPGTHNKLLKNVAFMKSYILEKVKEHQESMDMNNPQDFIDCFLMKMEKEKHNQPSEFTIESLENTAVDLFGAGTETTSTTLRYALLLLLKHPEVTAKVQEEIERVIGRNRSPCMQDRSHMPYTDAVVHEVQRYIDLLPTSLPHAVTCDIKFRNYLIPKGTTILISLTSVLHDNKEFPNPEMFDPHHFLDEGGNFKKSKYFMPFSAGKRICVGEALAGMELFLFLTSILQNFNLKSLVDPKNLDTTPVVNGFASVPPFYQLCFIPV

[15] = target: Cytochrome P450 2D6 (Homo sapiens, UniProt P10635); assay: Inhibition of CYP2D6 in human liver microsomes using dextrometorphan as substrate; format: ADME, Microsome
Chain of Cytochrome P450 2D6 (P10635 whole entry): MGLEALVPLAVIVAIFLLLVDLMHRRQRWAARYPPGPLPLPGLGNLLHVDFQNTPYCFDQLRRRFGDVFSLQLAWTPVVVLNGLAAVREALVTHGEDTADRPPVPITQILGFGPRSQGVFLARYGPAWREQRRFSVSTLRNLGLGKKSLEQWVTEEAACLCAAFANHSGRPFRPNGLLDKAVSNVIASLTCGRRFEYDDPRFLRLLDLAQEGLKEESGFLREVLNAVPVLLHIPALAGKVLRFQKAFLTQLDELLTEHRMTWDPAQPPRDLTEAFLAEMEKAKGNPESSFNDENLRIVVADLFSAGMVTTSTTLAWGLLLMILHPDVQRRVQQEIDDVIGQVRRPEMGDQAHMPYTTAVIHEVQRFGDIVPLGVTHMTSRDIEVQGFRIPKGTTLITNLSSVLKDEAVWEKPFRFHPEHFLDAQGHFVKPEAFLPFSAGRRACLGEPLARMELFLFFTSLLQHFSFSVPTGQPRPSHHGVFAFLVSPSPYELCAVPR

[16] = test system: Mus musculus; assay: Reduction in total amyloid beta level in CD1 mouse at 30 mg/kg, po at 4 hrs by ELISA relative to control; format: functional, organism-based; design: dose 30 mg/kg
Outline: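 Overnight-fasted male CD1 Swiss SPF mice were given a single oral dose as a suspension in 20% Captisol in water. Brains were taken at 4 h and the right hemisphere homogenized in 0.4% DEA/50 mM NaCl with protease inhibitors, then spun at 221300g for 50 min. The neutralized supernatant was read by Aβtotal ELISA (capture JRF/rAβ/2, biotinylated 4G8, streptavidin-peroxidase, QuantaBlu, ex 320/em 420 nm). Values are % change versus untreated animals, n ≥ 6.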

[17] = test system: Plasma; assay: Plasma concentration in CD1 mouse at 30 mg/kg, po at 48 hrs by LC-MS/MS analysis; format: ADME, organism-based; design: dose 30 mg/kg, route oral; conditions: in vivo, BLD = below limit of detection; outline: as §2
[18] = test system: Plasma; assay: Plasma concentration in CD1 mouse at 10 mg/kg, po at 48 hrs by LC-MS/MS analysis; format: ADME, organism-based; design: dose 10 mg/kg, route oral; conditions: in vivo, BLD = below limit of detection; outline: as §2
[19] = test system: Mus musculus; assay: Antialzheimer activity in CD1 mouse assessed as amyloid beta 42 level in brain at 30 mg/kg, po at 48 hrs by ELISA relative to control; format: functional
Outline: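 Male CD1 mice, fasted overnight, received a single 10 or 30 mg/kg oral dose. Brain was sampled at an added 48 h time point. The DEA-soluble brain fraction was neutralized and Aβ42 was measured by sandwich ELISA with fluorogenic read-out. Values are % versus vehicle.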

[20] = Drug uptake in Sprague-Dawley rat brain at 10 mg/kg, po at 4 hrs by LC-MS/MS analysis; format: ADME, organism-based; design: dose 10 mg/kg, route oral; conditions: read-out: Drug uptake
Outline: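 Overnight-fasted male Sprague–Dawley rats (180–220 g) were dosed 10 mg/kg by gastric intubation of a 5 mg/mL suspension in 0.5% methocellulose. Rats were anesthetized with isoflurane, CSF was taken from the cisterna magna, then they were decapitated. Brain compound levels were measured as in the mouse assay. n = 5.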

[21] = test system: Rattus norvegicus; assay: Antialzheimer activity in Sprague-Dawley rat assessed as amyloid beta 42 level in CSF at 10 mg/kg, po at 25 hrs by ELISA relative to control; format: functional; outline: as §1
[22] = test system: Rattus norvegicus; assay: Antialzheimer activity in Sprague-Dawley rat assessed as amyloid beta 40 level in brain at 10 mg/kg, po at 25 hrs by ELISA relative to control; format: functional; outline: as §1

COc1nc(Nc2cccc3c2nc(-c2ccc(F)cc2)n3C)ccc1-n1cnc(C)c1
Activity [1]: 735%
concentration at 24 h [2]: 0.04 µM
bioavailability [3]: 95%
concentration at 24 h [4]: 0.31 µM
Drug uptake [5]: BLD
concentration at 24 h [6]: 0.004 µM
Activity [7]: 29%
Activity [8]: 101%
solubility thermodynamic [9]: 3 µg/mL (≈ 7 µM)
solubility thermodynamic [10]: < 1 µg/mL
fraction unbound [11]: 0.0003
fraction unbound [12]: 0.0004
IC50 [13]: > 30 µM
IC50 [14]: 21.9 µM
IC50 [15]: 3.6 µM
Activity [16]: inactive
Cp [17]: BLD
Cp [18]: BLD
Activity [19]: 101%
concentration at 4 h [20]: 2.2 µM
Activity [21]: 89%
Activity [22]: 107%
